Reference: ChEMBL document CHEMBL4808161, “Structure-Activity Relationship Study of Amidobenzimidazole Analogues Leading to Potent and Systemically Administrable Stimulator of Interferon Gene (STING) Agonists” (J Med Chem, 2021)
Active and inactive are the calls of the source. The calls are words filed in the database; no cut-off is given here.

Experiments:
[1] = target: T1, Stimulator of interferon genes protein (Homo sapiens, UniProt Q86WV6); experiment: Agonist activity at wild type human STING expressed in baculovirus infected Sf21 insect cells
T1 sequence (Q86WV6 whole entry): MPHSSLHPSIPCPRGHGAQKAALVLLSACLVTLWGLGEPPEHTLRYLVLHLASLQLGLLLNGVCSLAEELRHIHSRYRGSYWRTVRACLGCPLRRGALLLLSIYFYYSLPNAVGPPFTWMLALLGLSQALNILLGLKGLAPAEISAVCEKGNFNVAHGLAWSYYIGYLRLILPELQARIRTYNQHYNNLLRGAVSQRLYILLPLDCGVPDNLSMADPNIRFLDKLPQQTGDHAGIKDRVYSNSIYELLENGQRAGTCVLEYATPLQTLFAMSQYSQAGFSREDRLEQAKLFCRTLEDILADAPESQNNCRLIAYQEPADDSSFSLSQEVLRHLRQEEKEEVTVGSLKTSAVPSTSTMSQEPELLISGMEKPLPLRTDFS

[2] = target: Stimulator of interferon genes protein (Homo sapiens, UniProt Q86WV6, G230A/R293Q/R71H); experiment: Agonist activity at human STING HAQ expressed in baculovirus infected Sf21 insect cells
Sequence of Stimulator of interferon genes protein (Homo sapiens, UniProt Q86WV6, G230A/R293Q/R71H) (Q86WV6 whole entry R71H/G230A/R293Q): as the sequence (Q86WV6 whole entry) above, with R71H, G230A, R293Q counted along it

Homo sapiens [3] = species on record: Homo sapiens; experiment: Binding affinity to human STING 293Q mutant assessed as thermal stability by measuring melting temperature […] differential scanning fluorimetry (reference value: 46.25 degreeC); details: filed as activator
Summary of the method: (§1)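 Thermal shift by DSF: 5 μM STING protein, 50 μM compound and 10× SYPRO Orange in 10 mM HEPES pH 7.5, 150 mM NaCl. Samples heated from 30 to 80 °C at 0.5 °C/min. Tm taken as the temperature of median fluorescence between onset and maximum; n = 3.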

[4] = target: T1, Stimulator of interferon genes protein; experiment: Activation of STING in human THP1-Dual cells assessed as induction of NF-KB signaling measured after 24 hrs by Quanti-Blue reagent based assay; format: cell-based; details: filed as activator, dose 0.005-10 µM
Summary of the method: (§2)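 THP1-Dual cells (1 × 10⁵/well) treated for 24 h. Supernatant (20 μL) incubated 1 h at 37 °C with QUANTI-Blue, then absorbance read at 650 nm. Fold change calculated relative to vehicle control.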

CT26 = experiment: Antitumor activity against mouse CT26 cells inoculated in BALB/c mouse assessed as inhibition of tumor growth at 500 ug, IT(Intratumoral) administered on day 1,4 and 7 post inoculation; format: functional; details: dose 500.0 µg, time 7.0 day
Summary of the method: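 BALB/c mice with subcutaneous CT26 tumors (5 × 10⁵ cells, right armpit; n = 6) given 500 μg intratumorally on days 1, 4 and 7 at about 50–100 mm³. Tumor volume ((a × b²)/2) and body weight measured twice weekly.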

[5] = target: T1, Stimulator of interferon genes protein; experiment: Activation of human STING (139 to 379 residues) expressed in THP1-Blue ISG cells at 10 uM incubated for 24 hrs by quanti-blue SEAP reporter gene assay relative to control; format: cell-based; details: filed as activator
Summary of the method: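 THP1-Blue-ISG cells (1 × 10⁵/well) treated for 24 h; single-concentration screen at 10 μM. SEAP ISG reporter in 20 μL supernatant read with QUANTI-Blue at 650 nm. Activation given as fold over control, averaging at least two experiments.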

RAW-Lucia ISG-KO-STING = experiment: Effect on ISG expression in mouse RAW-Lucia ISG-KO-STING cells at 0.005 to 10 uM measured after 24 hrs; format: functional, cell-based; details: dose 0.005-10 µM
Summary of the method: (§3)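 Reporter cells (1 × 10⁵ cells/well) exposed to compound for 24 h at 37 °C in 5% CO₂. Secreted luciferase ISG reporter in 20 μL supernatant read by luminescence with QUANTI-Luc reagent. Activity expressed as fold change versus control.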

4T1 = experiment: Antitumor activity against mouse 4T1 cells and CT26 cells co-inoculated in orthotopic BALB/c mouse assessed as supression of tumor growth at 10 mg/kg, iv administered on day 1,4 and 7 post inoculation; format: functional, organism-based; details: time 7.0 day, in the assay text read “4T1 cells inoculated” for “4T1 cells and CT26 cells co-inoculated”
Summary of the method: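 BALB/c mice bearing orthotopic 4T1 tumors (5 × 10⁵ cells in the breast fat pad; n = 5) dosed iv at 10 mg/kg on days 1, 4 and 7 once tumors reached about 50–100 mm³. Tumor volume calculated as (a × b²)/2 and, with body weight, measured twice weekly.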

Mus musculus = species on record: Mus musculus; experiment: Binding affinity to mouse STING mR231 mutant assessed as thermal stability by measuring melting temperature […] differential scanning fluorimetry (reference value: 42 degreeC); details: filed as activator; summary of the method: as §1
[6] = target: T1, Stimulator of interferon genes protein; experiment: Activation of STING in human THP1-Dual cells assessed as increase in IP-10 secretion at 0.01 to 10 uM measured after 24 hrs by ELISA; format: cell-based; details: filed as activator, dose 0.01-10 µM
Summary of the method: (§4)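 THP1-Dual cells seeded at 10⁵ cells/well and treated for 24 h. Human IP-10 and IFN-β in supernatant quantified by ELISA kits. Concentration (pg/mL) derived from a standard curve.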

[7] = target: T1, Stimulator of interferon genes protein; experiment: Activation of STING in human THP1-Dual cells assessed as increase in TBK1/IRF3 phosphorylation measured after 4 hrs by Western blot analysis; format: cell-based; details: filed as activator, dose 3.3-30 µM
Summary of the method: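 THP1-Dual cells (8 × 10⁵/well) treated at 3.3, 10 and 30 μM for 4 h, then lysed in SDS sample buffer and boiled. Lysates run on 10% SDS-PAGE and transferred to nitrocellulose. Blots probed for TBK1, phospho-TBK1 Ser172, IRF3, phospho-IRF3 Ser396 and GAPDH, with HRP secondaries and ECL detection.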

[8] = system: Stimulator of interferon genes protein (Homo sapiens), Q86WV6 [UNDEFINED MUTATION]; experiment: Activation of STING H232 in human 293-Dual hSTING-R232 cells assessed as induction of ISG signaling measured after 24 hrs; format: cell-based; details: filed as activator, dose 0.005-10 µM; summary of the method: as §3
Sequence of Stimulator of interferon genes protein (Homo sapiens), Q86WV6 [UNDEFINED MUTATION] (Q86WV6 whole entry, looked up, change not shown): as the sequence (Q86WV6 whole entry) above

THP1-Dual KO-STING = experiment: Effect on ISG expression in human THP1-Dual KO-STING cells at 10 uM measured after 24 hrs; format: functional, cell-based; summary of the method: as §3
[9] = system: Stimulator of interferon genes protein (Homo sapiens), Q86WV6 [UNDEFINED MUTATION]; experiment: Binding affinity to human STING R232 mutant assessed as thermal stability by measuring melting temperature […] differential scanning fluorimetry (reference value: 38.75 degreeC); details: filed as activator; summary of the method: as §1
[10] = target: T1, Stimulator of interferon genes protein; experiment: Activation of STING in human THP1-Dual cells assessed as increase in IFNbeta secretion at 10 uM measured after 24 hrs by ELISA; format: cell-based; details: filed as activator; summary of the method: as §4
[11] = target: T2, Stimulator of interferon genes protein (Mus musculus) (UniProt Q3TBT3); experiment: Activation of mouse STING expressed in RAW-Lucia ISG cells at 50 uM incubated for 24 hrs by QUANTI-Luc luciferase reporter gene assay relative to control; details: filed as activator
T2 sequence (whole entry): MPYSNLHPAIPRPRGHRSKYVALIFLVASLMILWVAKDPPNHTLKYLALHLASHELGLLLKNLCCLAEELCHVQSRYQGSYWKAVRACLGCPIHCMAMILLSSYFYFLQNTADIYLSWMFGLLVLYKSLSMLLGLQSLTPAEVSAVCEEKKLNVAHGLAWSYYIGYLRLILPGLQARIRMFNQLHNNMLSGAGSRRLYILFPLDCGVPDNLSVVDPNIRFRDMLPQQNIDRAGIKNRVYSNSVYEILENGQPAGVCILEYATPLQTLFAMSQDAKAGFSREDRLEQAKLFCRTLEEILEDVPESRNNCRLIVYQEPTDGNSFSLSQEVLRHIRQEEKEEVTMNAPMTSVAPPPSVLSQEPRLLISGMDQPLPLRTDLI

Homo sapiens [12] = species on record: Homo sapiens; experiment: Binding affinity to human STING H232 mutant assessed as thermal stability by measuring melting temperature […] differential scanning fluorimetry (reference value: 39.5 degreeC); details: filed as activator; summary of the method: as §1
293-Dual hSTING-H232 = experiment: Activation of STING H232 in human 293-Dual hSTING-H232 cells assessed as induction of ISG signaling measured after 24 hrs; format: cell-based; details: filed as activator, dose 0.005-10 µM; summary of the method: as §3
[13] = system: Stimulator of interferon genes protein (Homo sapiens), Q86WV6 [R71H,G230A,R293Q]; experiment: Binding affinity to human STING HAQ mutant assessed as thermal stability by measuring melting temperature […] differential scanning fluorimetry (reference value: 37.25 degreeC); details: filed as activator; summary of the method: as §1
Sequence of Stimulator of interferon genes protein (Homo sapiens), Q86WV6 [R71H,G230A,R293Q] (Q86WV6 whole entry R71H/G230A/R293Q): as the sequence (Q86WV6 whole entry) above, with R71H, G230A, R293Q counted along it

[14] = target: T1, Stimulator of interferon genes protein; experiment: Activation of STING in human THP1-Dual cells assessed as induction of ISG signaling measured after 24 hrs by Quanti-Blue reagent based assay; format: cell-based; details: filed as activator, dose 0.005-10 µM; summary of the method: as §2
[15] = target: T1, Stimulator of interferon genes protein; experiment: Inhibition of [3H]-cGAMP binding to STING (unknown origin)

Question: `COc1cc2cc(C(=O)CCC(=O)O)sc2cc1OC` was tested. Which EC50 [1] did it give?
Answer: 24 µM

Question: What about the EC50 [2] of the same compound?
Answer: 8.3 µM

Question: With `CCn1nc(C)cc1C(=O)/N=c1\[nH]c2cc(-c3ncn[nH]3)cc(OC)c2n1C/C=C/Cn1/c(=N/C(=O)c2cc(C)nn2CC)[nH]c2cc(C(N)=O)cc(OCCCN3CCOCC3)c21` as the compound, how does the Tm (Homo sapiens [3]) read?
Answer: 46.8 °C

Question: And the Activity [4]?
Answer: Dose-Dependent Effect

Question: And the inhibition (CT26)?
Answer: Active

Question: And the fold change (FC) [5]?
Answer: 19.2

Question: And the Activity (RAW-Lucia ISG-KO-STING)?
Answer: inactive

Question: What about the inhibition (4T1) of the same compound?
Answer: Active

Question: And the Tm (Mus musculus)?
Answer: 52.8 °C

Question: What about the Activity [6] of the same compound?
Answer: Active

Question: And the Activity [7]?
Answer: Dose-Dependent Effect

Question: And the Activity [8]?
Answer: Dose-Dependent Effect

Question: And the Activity (THP1-Dual KO-STING)?
Answer: inactive

Question: And the Tm [9]?
Answer: 45.5 °C

Question: And the Activity [10]?
Answer: Active

Question: What about the fold change (FC) [11] of the same compound?
Answer: 3.2

Question: What about the Tm (Homo sapiens [12]) of the same compound?
Answer: 46.8 °C

Question: And the Activity (293-Dual hSTING-H232)?
Answer: Dose-Dependent Effect

Question: What about the Tm [13] of the same compound?
Answer: 45.8 °C

Question: What about the Activity [14] of the same compound?
Answer: Dose-Dependent Effect

Question: With `CCn1nc(C)cc1C(=O)/N=c1\[nH]c2cc(C(=O)O)ccc2n1C[C@@H](O)c1ccccc1` as the compound, how does the IC50 [15] read?
Answer: 14 µM
